“And” between values parts separate entries of the source, which are not always exact repeats. Equal values may be shown once.
System: Fibroblast
Assay: Multiplex assay against human fibroblast
Format: toxicity, cell-based
Summary of the method: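 Live cells carried four stains from seeding: Hoechst33342, BioTracker Green Microtubule Cytoskeleton Dye, MitoTracker Red and Annexin V Alexa Fluor 680. They were imaged on a CQ1 microscope at 37°C and 5% CO2 after compound addition. Using CellPathfinder machine-learning gating, cells were split into Hoechst high-intensity objects or normal cells, normal cells into healthy, pyknosed or fragmented nuclei, and pyknosed cells into mitotic or apoptotic; tubulin, mitochondrial-mass and membrane-permeability phenotypes are per cents of healthy-nucleus cells.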

[1] = 12 h, 1 µM, compound concentration 1 uM
[2] = 12 h, 10 µM, compound concentration 10 uM
[3] = 24 h, 1 µM, compound concentration 1 uM
[4] = 24 h, 10 µM, compound concentration 10 uM
[5] = 48 h, 1 µM, compound concentration 1 uM
[6] = 48 h, 10 µM, compound concentration 10 uM

SMILES: O=C1CSC(=O)N1C(CCc1ccncc1)COc1ccc(-c2cccc([N+](=O)[O-])c2)cc1 (centres undefined)
- Population Apoptotic (%) [1]: 15.94% and 18.18%
- Population Fragmented Nuclei (%) [1]: 10.47% and 7.01%
- Population Healthy Nuclei (%) [1]: 49.42% and 67.29%
- Population Hoechst High Intensity Objects (%) [1]: 0%
- Population Membrane Permeable-Phenotype (%) [1]: 7.06% and 9.03%
- Population Mitochondria Different-Phenotype (%) [1]: 17.65% and 14.58%
- Population Mitotic Cells (%) [1]: 84.06% and 81.82%
- Population Normal (%) [1]: 100%
- Population Pyknosed Nuclei (%) [1]: 40.12% and 25.7%
- Population Tubulin-Different-Phenotype (%) [1]: 45.88% and 47.22%
- Total Cell Count [1]: 172 and 214
- Population Apoptotic (%) [2]: 20.34% and 45%
- Population Fragmented Nuclei (%) [2]: 16.2% and 9.55%
- Population Healthy Nuclei (%) [2]: 42.25% and 60.3%
- Population Hoechst High Intensity Objects (%) [2]: 0%
- Population Membrane Permeable-Phenotype (%) [2]: 16.67% and 33.33%
- Population Mitochondria Different-Phenotype (%) [2]: 43.33% and 52.5%
- Population Mitotic Cells (%) [2]: 79.66% and 55%
- Population Normal (%) [2]: 100%
- Population Pyknosed Nuclei (%) [2]: 41.55% and 30.15%
- Population Tubulin-Different-Phenotype (%) [2]: 71.67% and 99.17%
- Total Cell Count [2]: 142 and 199
- Population Apoptotic (%) [3]: 12.82% and 22.22%
- Population Fragmented Nuclei (%) [3]: 15.38% and 8.89%
- Population Healthy Nuclei (%) [3]: 63.19% and 75.11%
- Population Hoechst High Intensity Objects (%) [3]: 0%
- Population Membrane Permeable-Phenotype (%) [3]: 5.22% and 7.69%
- Population Mitochondria Different-Phenotype (%) [3]: 13.04% and 14.79%
- Population Mitotic Cells (%) [3]: 87.18% and 77.78%
- Population Normal (%) [3]: 100%
- Population Pyknosed Nuclei (%) [3]: 21.43% and 16%
- Population Tubulin-Different-Phenotype (%) [3]: 32.17% and 39.05%
- Total Cell Count [3]: 182 and 225
- Population Apoptotic (%) [4]: 30.56% and 30.23%
- Population Fragmented Nuclei (%) [4]: 18.75% and 10.08%
- Population Healthy Nuclei (%) [4]: 56.25% and 71.85%
- Population Hoechst High Intensity Objects (%) [4]: 0%
- Population Membrane Permeable-Phenotype (%) [4]: 9.88% and 12.87%
- Population Mitochondria Different-Phenotype (%) [4]: 43.21% and 52.05%
- Population Mitotic Cells (%) [4]: 69.44% and 69.77%
- Population Normal (%) [4]: 100%
- Population Pyknosed Nuclei (%) [4]: 25% and 18.07%
- Population Tubulin-Different-Phenotype (%) [4]: 86.42% and 97.08%
- Total Cell Count [4]: 144 and 238
- Population Apoptotic (%) [5]: 21.43% and 21.21%
- Population Fragmented Nuclei (%) [5]: 11.27% and 8.23%
- Population Healthy Nuclei (%) [5]: 81.86% and 77.49%
- Population Hoechst High Intensity Objects (%) [5]: 0%
- Population Membrane Permeable-Phenotype (%) [5]: 1.2% and 3.91%
- Population Mitochondria Different-Phenotype (%) [5]: 16.17% and 5.59%
- Population Mitotic Cells (%) [5]: 78.57% and 78.79%
- Population Normal (%) [5]: 100%
- Population Pyknosed Nuclei (%) [5]: 6.86% and 14.29%
- Population Tubulin-Different-Phenotype (%) [5]: 25.75% and 37.99%
- Total Cell Count [5]: 204 and 231
- Population Fragmented Nuclei (%) [6]: 15.87% and 12.5%
- Population Healthy Nuclei (%) [6]: 73.02% and 80.83%
- Population Hoechst High Intensity Objects (%) [6]: 0%
- Population Membrane Permeable-Phenotype (%) [6]: 13.04% and 19.07%
- Population Mitochondria Different-Phenotype (%) [6]: 35.51% and 19.59%
- Population Mitotic Cells (%) [6]: 61.9% and 87.5%
- Population Normal (%) [6]: 100%
- Population Pyknosed Nuclei (%) [6]: 11.11% and 6.67%
- Population Tubulin-Different-Phenotype (%) [6]: 84.06% and 98.45%
- Total Cell Count [6]: 189 and 240

SMILES: N#Cc1ccnc(Nc2cc(C3CCN(C4COC4)CC3)cc(N3CCC(F)(F)C3)n2)c1
- Population Apoptotic (%) [1]: 14.12% and 22.64%
- Population Fragmented Nuclei (%) [1]: 18.52% and 8.85%
- Population Healthy Nuclei (%) [1]: 42.13% and 67.7%
- Population Hoechst High Intensity Objects (%) [1]: 0%
- Population Membrane Permeable-Phenotype (%) [1]: 3.3% and 2.61%
- Population Mitochondria Different-Phenotype (%) [1]: 16.48% and 9.8%
- Population Mitotic Cells (%) [1]: 85.88% and 77.36%
- Population Normal (%) [1]: 100%
- Population Pyknosed Nuclei (%) [1]: 39.35% and 23.45%
- Population Tubulin-Different-Phenotype (%) [1]: 31.87% and 33.33%
- Total Cell Count [1]: 216 and 226
- Population Apoptotic (%) [2]: 60.19% and 71.72%
- Population Fragmented Nuclei (%) [2]: 13.02% and 15.68%
- Population Healthy Nuclei (%) [2]: 36.74% and 30.81%
- Population Hoechst High Intensity Objects (%) [2]: 0% and 0.54%
- Population Mitochondria Different-Phenotype (%) [2]: 35.44% and 45.61%
- Population Mitotic Cells (%) [2]: 39.81% and 28.28%
- Population Normal (%) [2]: 100% and 99.46%
- Population Pyknosed Nuclei (%) [2]: 50.23% and 53.51%
- Population Tubulin-Different-Phenotype (%) [2]: 45.57% and 73.68%
- Total Cell Count [2]: 215 and 186
- Population Apoptotic (%) [3]: 7.81% and 14%
- Population Fragmented Nuclei (%) [3]: 19.58% and 9.81%
- Population Healthy Nuclei (%) [3]: 53.75% and 66.82%
- Population Hoechst High Intensity Objects (%) [3]: 0%
- Population Membrane Permeable-Phenotype (%) [3]: 5.43% and 4.2%
- Population Mitochondria Different-Phenotype (%) [3]: 19.38% and 23.08%
- Population Mitotic Cells (%) [3]: 92.19% and 86%
- Population Normal (%) [3]: 100%
- Population Pyknosed Nuclei (%) [3]: 26.67% and 23.36%
- Population Tubulin-Different-Phenotype (%) [3]: 29.46% and 47.55%
- Total Cell Count [3]: 240 and 214
- Population Apoptotic (%) [4]: 58.59% and 84.62%
- Population Fragmented Nuclei (%) [4]: 13.17% and 9.55%
- Population Healthy Nuclei (%) [4]: 38.54% and 39.33%
- Population Hoechst High Intensity Objects (%) [4]: 0% and 0.56%
- Population Membrane Permeable-Phenotype (%) [4]: 10.13% and 20%
- Population Mitochondria Different-Phenotype (%) [4]: 32.91% and 55.71%
- Population Mitotic Cells (%) [4]: 41.41% and 15.38%
- Population Normal (%) [4]: 100% and 99.44%
- Population Pyknosed Nuclei (%) [4]: 48.29% and 51.12%
- Population Tubulin-Different-Phenotype (%) [4]: 37.97% and 78.57%
- Total Cell Count [4]: 205 and 179
- Population Fragmented Nuclei (%) [5]: 19.03% and 11.35%
- Population Healthy Nuclei (%) [5]: 63.97% and 74.24%
- Population Hoechst High Intensity Objects (%) [5]: 0%
- Population Membrane Permeable-Phenotype (%) [5]: 2.53% and 2.94%
- Population Mitochondria Different-Phenotype (%) [5]: 21.52% and 11.18%
- Population Mitotic Cells (%) [5]: 92.86% and 57.58%
- Population Normal (%) [5]: 100%
- Population Pyknosed Nuclei (%) [5]: 17% and 14.41%
- Population Tubulin-Different-Phenotype (%) [5]: 32.91% and 54.12%
- Total Cell Count [5]: 247 and 229
- Population Apoptotic (%) [6]: 59.57% and 79.01%
- Population Fragmented Nuclei (%) [6]: 13% and 11.52%
- Population Healthy Nuclei (%) [6]: 44.84% and 46.07%
- Population Hoechst High Intensity Objects (%) [6]: 0% and 0.52%
- Population Membrane Permeable-Phenotype (%) [6]: 7% and 15.91%
- Population Mitochondria Different-Phenotype (%) [6]: 36% and 20.45%
- Population Mitotic Cells (%) [6]: 40.43% and 20.99%
- Population Normal (%) [6]: 100% and 99.48%
- Population Pyknosed Nuclei (%) [6]: 42.15% and 42.41%
- Population Tubulin-Different-Phenotype (%) [6]: 37% and 56.82%
- Total Cell Count [6]: 223 and 192
